Test results: ChEMBL document CHEMBL1165849, “New structures and bioactivity properties of jasplakinolide (jaspamide) analogues from marine sponges” (2010)
The source made the active and inactive calls. No cut-off for these calls is given here.

Tests used:
[1] = tested on: HeLa; experiment: Cytotoxicity against human HeLa cells at 80 nM after 34 hrs by microfilament disruption assay; assay type: functional, cell-based
[2] = tested on: HCT-116; experiment: Growth inhibition of human HCT116 cells by sulforhodamine B assay; assay type: functional
[3] = tested on: MCF7; experiment: Growth inhibition of human MCF7 cells by sulforhodamine B assay; assay type: functional
[4] = tested on: HOP-62; experiment: Growth inhibition of human HOP62 cells by sulforhodamine B assay; assay type: functional
Method in brief: (§1)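 Tested by NCI in the NCI-DTP 60 cell line panel screen; GI50 was derived, with TGI and LC50 from the same data.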

[5] = tested on: HCT-15; experiment: Growth inhibition of human HCT15 cells by sulforhodamine B assay; assay type: functional; method in brief: as §1
[6] = tested on: SF-539; experiment: Growth inhibition of human SF539 cells by sulforhodamine B assay; assay type: functional; method in brief: as §1
[7] = tested on: M14; experiment: Growth inhibition of human M14 cells by sulforhodamine B assay; assay type: functional; method in brief: as §1
[8] = tested on: OVCAR-3; experiment: Growth inhibition of human OVCAR-3 cells by sulforhodamine B assay; assay type: functional; method in brief: as §1
[9] = tested on: 786-0; experiment: Growth inhibition of human 786-0 cells by sulforhodamine B assay; assay type: functional; method in brief: as §1
[10] = Growth inhibition of human […] cells by sulforhodamine B assay; assay type: functional; method in brief: as §1

**Q.** What does the source list for `C/C1=C\[C@H](C)C[C@H](C)OC(=O)C[C@H](c2ccc(O)cc2)NC(=O)[C@@H](C[C@@]2(O)C(=O)Nc3ccccc32)N(C)C(=O)C(C)NC(=O)[C@@H](C)C1` (stereo partly specified)?
**A.** Activity [1]: inactive; GI50 ([2]; Homo sapiens, HCT-116): > 10000 nM; GI50 ([3]; Homo sapiens, MCF7): > 10000 nM

**Q.** For `C/C1=C\[C@H](C)C[C@H](C)OC(=O)C[C@H](c2ccc(O)cc2)NC(=O)[C@@H](Cc2c(Br)[nH]c3ccccc23)N(C)C(=O)[C@H](C)NC(=O)CC1`, which Activity [1] is on record?
**A.** Active

**Q.** Which Activity [1] does the source give for `C/C1=C\[C@H](C)C[C@H](C)OC(=O)C[C@H](c2ccc(O)cc2)NC(=O)[C@@H](Cc2ncnc3ccccc23)N(C)C(=O)C(C)NC(=O)[C@@H](C)C1` (stereo partly specified) here?
**A.** inactive

**Q.** With `C=C1C[C@H](C)C(=O)N[C@@H](C)C(=O)N(C)[C@H](CC2(OC)OC(=O)Nc3ccccc32)C(=O)N[C@@H](c2ccc(O)cc2)CC(=O)O[C@@H](C)C[C@@H](C)C1=O` (stereo partly specified) as the molecule, how does the Activity [1] read?
**A.** inactive

**Q.** For `C=C1C[C@H](C)C(=O)N[C@@H](C)C(=O)N(C)[C@H](Cc2c(Br)[nH]c3ccccc23)C(=O)N[C@@H](c2ccc(O)cc2)CC(=O)O[C@@H](C)C[C@@H](C)[C@@H]1O`, which Activity [1] is on record?
**A.** inactive

**Q.** Which Activity [1] does the source give for `C=C1C[C@H](C)C(=O)N[C@@H](C)C(=O)N(C)[C@H](Cc2c(Br)[nH]c3ccccc23)C(=O)N[C@@H](c2ccc(O)cc2)CC(=O)O[C@@H](C)C[C@@H](C)[C@H]1O` here?
**A.** inactive

**Q.** Which Activity [1] does the source give for `COC1(C[C@@H]2C(=O)N[C@@H](c3ccc(O)cc3)CC(=O)O[C@@H](C)C[C@@H](C)/C=C(\C)C[C@H](C)C(=O)N[C@@H](C)C(=O)N2C)OC(=O)Nc2ccccc21` (stereo in doubt; 5) here?
**A.** inactive

**Q.** For `COC1(C[C@@H]2C(=O)N[C@@H](c3ccc(O)cc3)CC(=O)O[C@@H](C)C[C@@H](C)/C=C(\C)C[C@H](C)C(=O)N[C@@H](C)C(=O)N2C)OC(=O)Nc2ccccc21` (stereo in doubt; 5) [JASPLAKINOLIDEP], which GI50 ([2]; Homo sapiens, HCT-116) is on record?
**A.** 350 nM

**Q.** What about the GI50 [3] of the same molecule?
**A.** 4900 nM

**Q.** For `COC1(C[C@@H]2C(=O)N[C@@H](c3ccc(O)cc3)CC(=O)O[C@@H](C)C[C@@H](C)/C=C(\C)C[C@H](C)C(=O)N[C@@H](C)C(=O)N2C)OC(=O)Nc2ccccc21` (stereo in doubt; 6), which Activity [1] is on record?
**A.** inactive

**Q.** Which GI50 [2] does the source give for `COC1(C[C@@H]2C(=O)N[C@@H](c3ccc(O)cc3)CC(=O)O[C@@H](C)C[C@@H](C)/C=C(\C)C[C@H](C)C(=O)N[C@@H](C)C(=O)N2C)OC(=O)Nc2ccccc21` (stereo in doubt; 6) [JASPLAKINOLIDEP] here?
**A.** 380 nM

**Q.** And the GI50 [3]?
**A.** 2400 nM

**Q.** With `C/C1=C\[C@H](C)C[C@H](C)OC(=O)C[C@H](c2ccc(O)cc2)NC(=O)[C@@H](Cc2c(Br)[nH]c3ccccc23)N(C)C(=O)[C@H](CO)NC(=O)[C@@H](C)C1` [JASPAMIDE E] as the molecule, how does the Activity [1] read?
**A.** inactive

**Q.** What about the GI50 [4] of the same molecule?
**A.** 140 nM

**Q.** And the GI50 ([2]; Homo sapiens, HCT-116)?
**A.** 140 nM

**Q.** And the GI50 [5]?
**A.** 970 nM

**Q.** What about the GI50 [6] of the same molecule?
**A.** 170 nM

**Q.** What about the GI50 [7] of the same molecule?
**A.** 78 nM

**Q.** What about the GI50 [8] of the same molecule?
**A.** 530 nM

**Q.** What about the GI50 [9] of the same molecule?
**A.** 180 nM

**Q.** What about the GI50 ([3]; Homo sapiens, MCF7) of the same molecule?
**A.** 180 nM

**Q.** What about the GI50 [10] of the same molecule?
**A.** 22 nM

**Q.** Which results are given for `C/C1=C\[C@H](C)C[C@H](C)OC(=O)C[C@H](c2ccc(O)cc2)NC(=O)[C@@H](Cc2c(Br)[nH]c3ccccc23)N(C)C(=O)[C@H](C)NC(=O)[C@@H](C)C1` [JASPAMIDE]?
**A.** Activity [1]: Active; GI50 [4]: 150 nM; GI50 ([2]; Homo sapiens, HCT-116): 100 nM; GI50 [5]: 690 nM; GI50 [6]: 300 nM; GI50 [7]: 56 nM; GI50 [8]: 40 nM; GI50 [9]: 20 nM; GI50 [10]: 31 nM

**Q.** With `C=C1C[C@H](C)C(=O)N[C@@H](C)C(=O)N(C)[C@H](Cc2c(Br)[nH]c3ccccc23)C(=O)N[C@@H](c2ccc(O)cc2)CC(=O)O[C@@H](C)C[C@@H](C)C1=O` [JASPLAKINOLIDE B] as the molecule, how does the Activity [1] read?
**A.** inactive

**Q.** And the GI50 [4]?
**A.** 140 nM

**Q.** What about the GI50 ([2]; Homo sapiens, HCT-116) of the same molecule?
**A.** < 1 nM

**Q.** What about the GI50 [5] of the same molecule?
**A.** 6600 nM

**Q.** What about the GI50 [6] of the same molecule?
**A.** 64 nM

**Q.** And the GI50 [7]?
**A.** 53 nM

**Q.** And the GI50 [8]?
**A.** 110 nM

**Q.** And the GI50 [9]?
**A.** 510 nM

**Q.** And the GI50 ([3]; Homo sapiens, MCF7)?
**A.** 130 nM

**Q.** And the GI50 [10]?
**A.** 1.9 nM

**Q.** Which results are given for `C/C1=C\[C@H](C)C[C@H](C)OC(=O)C[C@H](c2ccc(O)cc2)NC(=O)[C@@H](C[C@]2(O)C(=O)Nc3ccccc32)N(C)C(=O)C(C)NC(=O)[C@@H](C)C1` (stereo partly specified) [JASPLAKINOLIDE S]?
**A.** Activity [1]: inactive; GI50 ([2]; Homo sapiens, HCT-116): 810 nM; GI50 ([3]; Homo sapiens, MCF7): 2300 nM
